What all share (format): functional
In assay [1] the test system is Mycobacterium kansasii. Nature of the assay: Antimycobacterial activity against Mycobacterium kansasii My 6509/96 clinical isolate after 7 days by micromethod. The settings on record: My 6509/96, 168 h.
The test system of assay [2] is Mycobacterium kansasii. Nature of the assay: Antimycobacterial activity against Mycobacterium kansasii My 6509/96 clinical isolate after 21 days by micromethod. The settings on record: My 6509/96, 504 h.
The subject of assay [3] is Mycobacterium tuberculosis. Nature of the assay: Antimycobacterial activity against Mycobacterium tuberculosis My 331/88 after 14 days by micromethod. Particulars: My 331/88, 336 h. The gist of the method:
(§1)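 MIC by micromethod at 37 °C, read after 14 and 21 days. Inocula were M. tuberculosis My 331/88 at 10^-3 dilution and M. avium My 330/88 at 10^-5 dilution. Compounds added in DMSO across 1000, 500, 250, 125, 62.5, 32, 16, 8, 4, 2, 1 and 0.5; isoniazid standard in sterile water. MIC taken as the lowest concentration inhibiting growth.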

The test system of assay [4] is Mycobacterium avium. Nature of the assay: Antimycobacterial activity against Mycobacterium avium My 330/88 after 14 days by micromethod. Particulars: My 330/88, 336 h.
Assay [5] has as its system Mycobacterium avium. Nature of the assay: Antimycobacterial activity against Mycobacterium avium My 330/88 after 21 days by micromethod. The settings on record: My 330/88, 504 h.
Assay [6] deals with Mycobacterium kansasii. Nature of the assay: Antimycobacterial activity against Mycobacterium kansasii My 235/80 after 14 days by micromethod. Particulars: My 235/80, 336 h.
Assay [7] relates to Mycobacterium kansasii. Nature of the assay: Antimycobacterial activity against Mycobacterium kansasii My 6509/96 clinical isolate after 14 days by micromethod. Particulars: My 6509/96, 336 h.
The test system of assay [8] is Mycobacterium kansasii. Briefly: Antimycobacterial activity against Mycobacterium kansasii My 235/80 after 21 days by micromethod. The settings on record: My 235/80, 504 h.
Assay [9] has as its system Mycobacterium tuberculosis. Nature of the assay: Antimycobacterial activity against Mycobacterium tuberculosis My 331/88 after 21 days by micromethod. The settings on record: My 331/88, 504 h. The gist of the method:
as §1

For assay [10], the system named is Mycobacterium kansasii. Nature of the assay: Antimycobacterial activity against Mycobacterium kansasii My 235/80 after 7 days by micromethod. Particulars: My 235/80, 168 h.

In brackets after ≈: the same amount, converted by molar mass. Where only a bound is given, the exact number is not on record here.

One may read the MIC as the smallest concentration in the dilution series that meets the test's criterion for growth inhibition. Higher therefore signals a less susceptible organism. As to `COc1cc(Cl)ccc1C(=O)Nc1ccc(Br)cc1`, the MIC in the assay with Mycobacterium kansasii [1] came out at 4 µM (≈ 1.36 µg/mL); against Mycobacterium kansasii [2], 32 µM (≈ 10.9 µg/mL); in [3], 62.5 µM (≈ 21.3 µg/mL); against Mycobacterium avium [4], 8 µM (≈ 2.72 µg/mL); against Mycobacterium avium [5], 32 µM (≈ 10.9 µg/mL); against Mycobacterium kansasii [6], 8 µM (≈ 2.72 µg/mL). Moreover, the MIC was 8 µM (≈ 2.72 µg/mL) with Mycobacterium kansasii [7], 32 µM (≈ 10.9 µg/mL) in the assay with Mycobacterium kansasii [8], 125 µM (≈ 42.6 µg/mL) in assay [9] and 4 µM (≈ 1.36 µg/mL) with Mycobacterium kansasii [10].
For `COc1cc(Cl)ccc1C(=O)Nc1cccc(C(F)(F)F)c1`, the MIC in the assay with Mycobacterium kansasii [1] was 125 µM (≈ 41.2 µg/mL); in the assay on Mycobacterium kansasii [2], 125 µM (≈ 41.2 µg/mL); in assay [3], 250 µM (≈ 82.4 µg/mL); with Mycobacterium avium [4] it was 125 µM (≈ 41.2 µg/mL); in the assay on Mycobacterium avium [5] it was 125 µM (≈ 41.2 µg/mL); in the assay on Mycobacterium kansasii [6], 250 µM (≈ 82.4 µg/mL). The MIC in the assay with Mycobacterium kansasii [7] is 125 µM (≈ 41.2 µg/mL); in the assay on Mycobacterium kansasii [8], 250 µM (≈ 82.4 µg/mL); in assay [9] it was 250 µM (≈ 82.4 µg/mL); against Mycobacterium kansasii [10] it was 125 µM (≈ 41.2 µg/mL).
Turning to `O=C(Nc1ccc(Cl)c(Cl)c1)c1ccc(Cl)cc1O`, the minimal inhibitory concentration (MIC) in assay [3] is 4 µM (≈ 1.27 µg/mL); in the assay with Mycobacterium avium [4], 16 µM (≈ 5.07 µg/mL); against Mycobacterium avium [5], 16 µM (≈ 5.07 µg/mL); against Mycobacterium kansasii [6], 8 µM (≈ 2.53 µg/mL); against Mycobacterium kansasii [8], 8 µM (≈ 2.53 µg/mL); in assay [9], 4 µM (≈ 1.27 µg/mL).
As to `COc1cc(Cl)ccc1C(=O)Nc1ccc([N+](=O)[O-])cc1`, the MIC was 125 µM (≈ 38.3 µg/mL) in the assay on Mycobacterium kansasii [1]; 125 µM (≈ 38.3 µg/mL) in the assay with Mycobacterium kansasii [2]; 250 µM (≈ 76.7 µg/mL) in assay [3]; 250 µM (≈ 76.7 µg/mL) against Mycobacterium avium [4]; 250 µM (≈ 76.7 µg/mL) against Mycobacterium avium [5]; 250 µM (≈ 76.7 µg/mL) in the assay with Mycobacterium kansasii [6]. Also, the MIC came to 125 µM (≈ 38.3 µg/mL) in the assay with Mycobacterium kansasii [7], 250 µM (≈ 76.7 µg/mL) against Mycobacterium kansasii [8], 250 µM (≈ 76.7 µg/mL) in assay [9] and 125 µM (≈ 38.3 µg/mL) in the assay on Mycobacterium kansasii [10].
Turning to `COc1ccc(Cl)cc1C(=S)Nc1ccc(Br)cc1`, the MIC with Mycobacterium kansasii [1] was determined as 16 µM (≈ 5.71 µg/mL); in the assay with Mycobacterium kansasii [2], 32 µM (≈ 11.4 µg/mL); in assay [3], 16 µM (≈ 5.71 µg/mL); in the assay with Mycobacterium avium [4], 16 µM (≈ 5.71 µg/mL); against Mycobacterium avium [5] it was 16 µM (≈ 5.71 µg/mL); against Mycobacterium kansasii [6], 250 µM (≈ 89.2 µg/mL). Moreover, the MIC in the assay with Mycobacterium kansasii [7] came out at 32 µM (≈ 11.4 µg/mL); against Mycobacterium kansasii [8], 250 µM (≈ 89.2 µg/mL); in assay [9], 16 µM (≈ 5.71 µg/mL); with Mycobacterium kansasii [10], 62.5 µM (≈ 22.3 µg/mL).
For `COc1ccc(Cl)cc1C(=O)Nc1ccc(C(F)(F)F)cc1`, the MIC worked out at 62.5 µM (≈ 20.6 µg/mL) with Mycobacterium kansasii [1]; 250 µM (≈ 82.4 µg/mL) in the assay on Mycobacterium kansasii [2]; 250 µM (≈ 82.4 µg/mL) in assay [3]; 250 µM (≈ 82.4 µg/mL) against Mycobacterium avium [4]; 250 µM (≈ 82.4 µg/mL) in the assay on Mycobacterium avium [5]; 500 µM (≈ 165 µg/mL) in the assay on Mycobacterium kansasii [6]. Also, the minimal inhibitory concentration (MIC) in the assay with Mycobacterium kansasii [7] amounted to 250 µM (≈ 82.4 µg/mL); in the assay on Mycobacterium kansasii [8] it was 500 µM (≈ 165 µg/mL); in assay [9], 250 µM (≈ 82.4 µg/mL); against Mycobacterium kansasii [10], 125 µM (≈ 41.2 µg/mL).
In the case of `NNC(=O)c1ccncc1` [ISONIAZID], the minimal inhibitory concentration (MIC) was 4 µM (≈ 0.549 µg/mL) with Mycobacterium kansasii [1]; 4 µM (≈ 0.549 µg/mL) in the assay on Mycobacterium kansasii [2]; 0.5 µM (≈ 0.0686 µg/mL) in [3]; 200 µM (≈ 27.4 µg/mL) in the assay on Mycobacterium avium [4]; 250 µM (≈ 34.3 µg/mL) in the assay on Mycobacterium avium [5]; 200 µM (≈ 27.4 µg/mL) in the assay with Mycobacterium kansasii [6]. Moreover, the MIC with Mycobacterium kansasii [7] is 4 µM (≈ 0.549 µg/mL); in the assay on Mycobacterium kansasii [8], 250 µM (≈ 34.3 µg/mL); in [9], 0.5 µM (≈ 0.0686 µg/mL); against Mycobacterium kansasii [10], over 250 µM.
Regarding `O=C(Nc1ccc(Br)cc1)c1ccc(Cl)cc1O`, the minimal inhibitory concentration (MIC) in assay [3] amounted to 4 µM (≈ 1.31 µg/mL); against Mycobacterium avium [4], 16 µM (≈ 5.23 µg/mL); in the assay on Mycobacterium avium [5], 16 µM (≈ 5.23 µg/mL); against Mycobacterium kansasii [6], 4 µM (≈ 1.31 µg/mL); in the assay with Mycobacterium kansasii [8], 4 µM (≈ 1.31 µg/mL); in assay [9], 4 µM (≈ 1.31 µg/mL).
Regarding `COc1cc(Cl)ccc1C(=O)Nc1ccc(C(F)(F)F)cc1`, the MIC came out at 32 µM (≈ 10.6 µg/mL) against Mycobacterium kansasii [1]; 125 µM (≈ 41.2 µg/mL) against Mycobacterium kansasii [2]; 125 µM (≈ 41.2 µg/mL) in assay [3]; 62.5 µM (≈ 20.6 µg/mL) against Mycobacterium avium [4]; 125 µM (≈ 41.2 µg/mL) with Mycobacterium avium [5]; 125 µM (≈ 41.2 µg/mL) in the assay on Mycobacterium kansasii [6]. For the same molecule, the MIC (in the assay with Mycobacterium kansasii [7]; against Mycobacterium kansasii [8]; in assay [9]; against Mycobacterium kansasii [10]) was 125 µM (≈ 41.2 µg/mL) each time.
Turning to `COc1ccc(Cl)cc1C(=S)Nc1cccc([N+](=O)[O-])c1`, the MIC amounted to 62.5 µM (≈ 20.2 µg/mL) in the assay on Mycobacterium kansasii [1]; 250 µM (≈ 80.7 µg/mL) against Mycobacterium kansasii [2]; 250 µM (≈ 80.7 µg/mL) in [3]; 250 µM (≈ 80.7 µg/mL) against Mycobacterium avium [4]; 250 µM (≈ 80.7 µg/mL) with Mycobacterium avium [5]; 250 µM (≈ 80.7 µg/mL) in the assay on Mycobacterium kansasii [6]. The MIC came out at 250 µM (≈ 80.7 µg/mL) against Mycobacterium kansasii [7], 250 µM (≈ 80.7 µg/mL) against Mycobacterium kansasii [8], 250 µM (≈ 80.7 µg/mL) in assay [9] and 62.5 µM (≈ 20.2 µg/mL) against Mycobacterium kansasii [10].
